Ends that are not written are not given here.
Key:
elastase [1] = target: T1, elastase (Sus scrofa, UniProt P00772); experiment: Elastase inhibition test; format: biochemical
Procedure, shortened: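 Elastase from the commercial supply; test compound in 50 mM Tris-HCl, pH 8.0. The 1 mM substrate solution and the sample (buffer for the negative control) were mixed and A410 was read. Then 100 mU/mL elastase was added and incubated 5 min at 25℃, stopped with 2 M HCl, and A410 was read again. EGCG reference at 0.5 mg/mL; three independent experiments.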

porcine pepsin = experiment: In vitro simulated gastric digestion stability, RP-HPLC; format: in vitro ADME; settings: pig, simulated gastric fluid with porcine pepsin, pH 2
Procedure, shortened: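 Test peptide was digested with […] porcine pepsin at pH 2.0 ([…] KCl-HCl) and an enzyme:substrate ratio of 1:30 (w/w). Digestion ran 2 h at 37℃, shaking at 170 rpm. Enzyme was inactivated in boiling water for 10 min and the digest centrifuged at 6000 × g for 15 min. Peptide before and after digestion was compared by C18 RP-HPLC with water/0.1 % TFA and acetonitrile/0.1 % TFA, 1.0 mL/min, 220 nm detection; triplicate.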

elastase [2] = target: T1, elastase; settings: bovine elastin peptides; ref Liu, Su, Zhou, Zhang, Zheng, & Zhao, 2018; cited from earlier work

T1 sequence (P00772 27-266): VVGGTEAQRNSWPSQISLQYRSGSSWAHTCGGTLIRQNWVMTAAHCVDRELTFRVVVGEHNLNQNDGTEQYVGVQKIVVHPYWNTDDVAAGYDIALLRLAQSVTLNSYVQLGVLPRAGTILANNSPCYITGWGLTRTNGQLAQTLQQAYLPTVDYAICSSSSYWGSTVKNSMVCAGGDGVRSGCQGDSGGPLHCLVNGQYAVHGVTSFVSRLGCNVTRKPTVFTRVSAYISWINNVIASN

Substance | IC50 (elastase [1]) | remaining at 2 h, 1 mg/mL (porcine pepsin) | elastase inhibitory activity (in words) (elastase [2])
FFVPF [FFVPF, Phe-Phe-Val-Pro-Phe] | 715 µM | 87.5 ± 1.24% | –
GLGPGVG | – | – | weakly active
GLPY | – | – | most active
GPGGVGAL | – | – | weakly active

Reference: paper PMC9574760 (Food Chemistry: Molecular Sciences, 2022)
